The nature of data set [1]: Tested for cytotoxicity by using brine shrimp lethality test. In kind it is organism-based. The settings on record: artemia, in vivo.
The next data set relates to MCF7. In words: Tested in vitro for cytotoxicity against MCF-7 breast cancer cells. In kind it is functional. The note with it: Homo sapiens, read-out: ED50 (the source's name). The method in brief: (§1)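 Seven-day in vitro cytotoxicity assay in human tumour cell lines (A-549 lung carcinoma, MCF-7 breast carcinoma, HT-29 colon carcinoma), run by standard protocols; adriamycin tested alongside.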

Another data set deals with A549. In words: Tested in vitro for cytotoxicity against A-549 lung cancer cells. In kind it is functional. The settings on record: Homo sapiens, read-out: ED50 (the source's name). An outline of the steps:
as §1

The subject of the next data set is HT-29. In words: Tested in vitro for cytotoxicity against H-29 colon cancer cells. The settings on record: Homo sapiens, read-out: ED50 (the source's name). The data set is classed as functional. The method in brief: as §1

≈ marks a conversion by molar mass, not a printed value.

On to `CCCCCCCCCC[C@@H](C(C)=O)[C@H]1CC[C@H]([C@H]2CC[C@H]([C@@H](CCCC[C@H](CCCC[C@@H](C)CCC3=C[C@H](C)OC3=O)C(C)=O)C(C)=O)O2)O1`, for which the median lethal concentration (LC50) (commonly the concentration lethal to half of the exposed cells or organisms) in data set [1] turned out to be 0.0057 µg/mL (≈ 0.00797 µM).

In data set [1], `CCCCCCCCCC[C@@H](O)[C@H]1CC[C@H]([C@H]2CC[C@H]([C@H](O)CCCCCCCCC[C@@H](C)CCC3=C[C@H](C)OC3=O)O2)O1` showed an LC50 of 4600 µg/mL (≈ 7410 µM).

Consider `CCCCCCCCCC[C@@H](O)[C@H]1CC[C@H]([C@H]2CC[C@H]([C@H](O)CCCCCCCCCC[C@H](O)CC3=C[C@H](C)OC3=O)O2)O1`, for which the EC50 in the data set with MCF7 was 0.852 µg/mL (≈ 1.37 µM); with A549, 0.00843 µg/mL (≈ 0.0135 µM). Moreover, the median lethal concentration (LC50) in data set [1] was 0.0256 µg/mL (≈ 0.0411 µM).

Take `COc1cccc2c1C(=O)c1c(O)c3c(c(O)c1C2=O)C[C@@](O)(C(=O)CO)C[C@@H]3O[C@H]1C[C@H](N)[C@H](O)[C@H](C)O1` [DOXORUBICIN]: the EC50 is 0.0176 µg/mL (≈ 0.0324 µM) in the data set on MCF7, 0.000104 µg/mL (≈ 0.000191 µM) in the data set with A549 and 0.000153 µg/mL (≈ 0.000281 µM) with HT-29. In data set [1], this compound registered an LC50 of 0.257 µg/mL (≈ 0.473 µM).

`CCCCCC[C@H](O)CCC[C@@H](O)[C@H]1CC[C@H]([C@H]2CC[C@H]([C@H](O)CCCCCCCCC[C@@H](C)CCC3=C[C@H](C)OC3=O)O2)O1` came in with an LC50 in data set [1] of 0.0049 µg/mL (≈ 0.00769 µM).

Values taken from ChEMBL document CHEMBL1127800, “Asimin, asiminacin, and asiminecin: novel highly cytotoxic asimicin isomers from Asimina triloba” (J Med Chem, 1994).
